The source of these data is ChEMBL document CHEMBL2424622, “Development of amino-pyrimidine inhibitors of c-Jun N-terminal kinase (JNK): kinase profiling guided optimization of a 1,2,3-benzotriazole lead” (Bioorg Med Chem Lett, 2013).

As usually defined, the inhibition is the share of the control response that was lost under treatment.

Test [1] concerns the target T1, Serine/threonine-protein kinase Nek2 (Homo sapiens) (UniProt P51955).
T1 sequence (whole entry): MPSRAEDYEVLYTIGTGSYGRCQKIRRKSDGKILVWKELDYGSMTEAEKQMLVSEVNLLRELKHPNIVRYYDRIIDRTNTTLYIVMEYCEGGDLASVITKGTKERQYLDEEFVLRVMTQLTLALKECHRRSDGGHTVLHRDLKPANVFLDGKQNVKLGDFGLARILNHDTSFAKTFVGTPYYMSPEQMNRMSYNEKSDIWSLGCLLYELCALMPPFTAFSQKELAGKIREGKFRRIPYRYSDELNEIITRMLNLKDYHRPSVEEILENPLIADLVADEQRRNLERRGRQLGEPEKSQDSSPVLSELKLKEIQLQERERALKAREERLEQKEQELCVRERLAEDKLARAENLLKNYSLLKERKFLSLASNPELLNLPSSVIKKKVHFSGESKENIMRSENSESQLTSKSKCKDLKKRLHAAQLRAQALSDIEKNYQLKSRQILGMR
The experiment in a line: Competitive binding affinity to NEK2 (unknown origin) at 10 uM in presence of ATP relative to control. The procedure, abridged: (§1)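 In vitro ATP-site competition binding assay across a diverse panel of 128 kinases, with compound tested at a single concentration. Kinase selectivity scores (S15) were calculated from the panel profiles.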

Test [2] deals with Receptor tyrosine-protein kinase erbB-2 (Homo sapiens) (UniProt P04626). The experiment in a line: Competitive binding affinity to ERBB2 (unknown origin) at 10 uM in presence of ATP relative to control. In a few lines:
(§2)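 In vitro ATP-site competition binding assay, part of profiling against a diverse panel of 128 kinases. Each compound was tested at a single concentration of 10 µM. Kinome selectivity was summarized as S15 selectivity scores.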

Test [3] deals with T2, Mitogen-activated protein kinase 12 (Homo sapiens) (UniProt P53778).
T2 sequence (whole entry): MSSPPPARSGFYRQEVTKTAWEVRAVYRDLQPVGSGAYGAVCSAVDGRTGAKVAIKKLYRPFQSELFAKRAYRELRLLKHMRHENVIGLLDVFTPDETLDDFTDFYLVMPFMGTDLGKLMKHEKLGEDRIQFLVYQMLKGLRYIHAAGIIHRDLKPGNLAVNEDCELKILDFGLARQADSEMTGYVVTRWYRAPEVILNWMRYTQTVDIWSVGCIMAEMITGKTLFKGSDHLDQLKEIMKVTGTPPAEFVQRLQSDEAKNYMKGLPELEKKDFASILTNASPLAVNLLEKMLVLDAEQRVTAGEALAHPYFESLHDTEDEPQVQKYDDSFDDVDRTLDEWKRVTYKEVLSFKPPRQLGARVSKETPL
The experiment in a line: Competitive binding affinity to p38-gamma (unknown origin) at 10 uM in presence of ATP relative to control. In a few lines: as §1

Test [4] deals with T3, Ephrin type-A receptor 8 (Homo sapiens) (UniProt P29322).
T3 sequence (whole entry): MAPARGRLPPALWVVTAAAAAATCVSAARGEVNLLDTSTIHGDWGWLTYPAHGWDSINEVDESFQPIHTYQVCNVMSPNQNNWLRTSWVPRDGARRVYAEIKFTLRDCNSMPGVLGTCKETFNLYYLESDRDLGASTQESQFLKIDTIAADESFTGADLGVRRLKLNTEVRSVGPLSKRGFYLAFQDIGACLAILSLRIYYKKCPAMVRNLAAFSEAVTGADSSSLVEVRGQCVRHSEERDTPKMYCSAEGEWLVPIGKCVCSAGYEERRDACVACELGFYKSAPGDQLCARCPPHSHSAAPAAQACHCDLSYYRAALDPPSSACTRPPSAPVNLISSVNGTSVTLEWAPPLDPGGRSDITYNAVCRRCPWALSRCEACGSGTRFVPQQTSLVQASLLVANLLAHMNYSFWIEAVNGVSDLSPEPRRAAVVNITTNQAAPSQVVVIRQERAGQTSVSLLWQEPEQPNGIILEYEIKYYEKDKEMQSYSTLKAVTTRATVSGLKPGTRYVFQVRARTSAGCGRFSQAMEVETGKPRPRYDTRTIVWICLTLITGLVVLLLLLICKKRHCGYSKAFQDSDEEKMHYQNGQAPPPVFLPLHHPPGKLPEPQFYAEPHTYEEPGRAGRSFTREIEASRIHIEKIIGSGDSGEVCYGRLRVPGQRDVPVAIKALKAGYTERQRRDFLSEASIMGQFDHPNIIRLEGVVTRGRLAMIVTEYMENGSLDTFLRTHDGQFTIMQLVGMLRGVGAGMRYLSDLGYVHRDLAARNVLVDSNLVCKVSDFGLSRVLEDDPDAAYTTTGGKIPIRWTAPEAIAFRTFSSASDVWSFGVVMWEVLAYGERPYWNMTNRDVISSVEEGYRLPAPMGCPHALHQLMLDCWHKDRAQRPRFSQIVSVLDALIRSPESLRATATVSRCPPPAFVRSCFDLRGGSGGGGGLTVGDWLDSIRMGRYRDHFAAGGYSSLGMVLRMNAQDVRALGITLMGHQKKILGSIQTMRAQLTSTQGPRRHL
Kind of test: Competitive binding affinity to EPHA8 (unknown origin) at 10 uM in presence of ATP relative to control. In a few lines:
as §2

For test [5], the target named is Mitogen-activated protein kinase 11 (Homo sapiens, UniProt Q15759). The experiment in a line: Competitive binding affinity to p38-beta (unknown origin) at 10 uM in presence of ATP relative to control. In a few lines:
as §1

Test [6] deals with Ribosomal protein S6 kinase alpha-5 (Homo sapiens) (UniProt O75582). The experiment in a line: Competitive binding affinity to RPS6KA5 kinase domain 1 (unknown origin) at 10 uM in presence of ATP relative to control. In a few lines: as §1
Test [7] deals with Vascular endothelial growth factor receptor 3 (Homo sapiens) (UniProt P35916). Kind of test: Competitive binding affinity to FLT4 (unknown origin) at 10 uM in presence of ATP relative to control. The procedure, abridged:
as §2

In test [8] the target is Serine/threonine-protein kinase B-raf (Homo sapiens) (UniProt P15056). The experiment in a line: Competitive binding affinity to BRAF (unknown origin) at 10 uM in presence of ATP relative to control.
The target of test [9] is Casein kinase I isoform gamma-1 (Homo sapiens) (UniProt Q9HCP0). The experiment in a line: Competitive binding affinity to CSNK1G1 (unknown origin) at 10 uM in presence of ATP relative to control.
The target of test [10] is Mitogen-activated protein kinase 8 (Homo sapiens, UniProt P45983). The experiment in a line: Competitive binding affinity to JNK1 (unknown origin) at 10 uM in presence of ATP relative to control. In a few lines: (§3)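 In vitro ATP-site competition binding assay across a diverse panel of 128 kinases, with each compound tested at a single concentration. Kinase binding is expressed relative to control.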

In test [11] the target is Tyrosine-protein kinase ABL2 (Homo sapiens) (UniProt P42684). The experiment in a line: Competitive binding affinity to ABL2 (unknown origin) at 10 uM in presence of ATP relative to control.
For test [12], the target named is Death-associated protein kinase 2 (Homo sapiens, UniProt Q9UIK4). Kind of test: Competitive binding affinity to DAPK2 (unknown origin) at 10 uM in presence of ATP relative to control. The procedure, abridged: as §3
Death-associated protein kinase 2, sequence (Q9UIK4 whole entry, looked up): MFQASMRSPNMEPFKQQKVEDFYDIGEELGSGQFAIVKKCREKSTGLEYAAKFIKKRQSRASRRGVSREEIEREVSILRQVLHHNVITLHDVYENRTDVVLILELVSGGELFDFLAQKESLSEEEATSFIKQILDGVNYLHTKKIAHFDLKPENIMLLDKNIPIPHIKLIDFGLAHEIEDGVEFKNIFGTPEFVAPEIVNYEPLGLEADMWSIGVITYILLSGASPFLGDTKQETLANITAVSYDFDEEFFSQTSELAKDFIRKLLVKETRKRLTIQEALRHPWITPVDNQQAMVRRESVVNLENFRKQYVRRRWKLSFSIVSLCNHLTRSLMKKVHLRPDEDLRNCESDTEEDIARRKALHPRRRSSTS

Serine/threonine-protein kinase B-raf (Homo sapiens), sequence (P15056 whole entry, canonical isoform): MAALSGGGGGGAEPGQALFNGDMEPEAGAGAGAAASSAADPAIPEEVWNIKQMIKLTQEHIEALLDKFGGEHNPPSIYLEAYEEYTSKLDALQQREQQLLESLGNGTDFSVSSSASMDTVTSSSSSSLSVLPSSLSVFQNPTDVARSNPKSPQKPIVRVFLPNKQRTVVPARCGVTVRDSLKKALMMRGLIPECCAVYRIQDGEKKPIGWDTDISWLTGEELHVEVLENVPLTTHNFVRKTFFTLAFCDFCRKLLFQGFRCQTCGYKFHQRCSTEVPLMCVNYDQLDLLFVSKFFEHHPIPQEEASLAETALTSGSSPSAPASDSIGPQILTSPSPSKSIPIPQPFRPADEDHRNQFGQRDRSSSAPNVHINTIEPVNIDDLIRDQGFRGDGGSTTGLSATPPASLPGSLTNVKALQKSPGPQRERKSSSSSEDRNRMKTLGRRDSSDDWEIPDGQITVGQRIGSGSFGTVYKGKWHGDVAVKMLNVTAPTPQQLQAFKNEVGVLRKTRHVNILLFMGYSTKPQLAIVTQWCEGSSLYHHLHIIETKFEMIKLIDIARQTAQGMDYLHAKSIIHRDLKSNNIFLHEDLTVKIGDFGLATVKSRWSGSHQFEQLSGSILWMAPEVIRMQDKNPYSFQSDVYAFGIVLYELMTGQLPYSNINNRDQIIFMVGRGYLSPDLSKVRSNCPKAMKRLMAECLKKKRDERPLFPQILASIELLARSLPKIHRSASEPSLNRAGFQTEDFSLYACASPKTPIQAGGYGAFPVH
Receptor tyrosine-protein kinase erbB-2 (Homo sapiens), sequence (P04626 whole entry): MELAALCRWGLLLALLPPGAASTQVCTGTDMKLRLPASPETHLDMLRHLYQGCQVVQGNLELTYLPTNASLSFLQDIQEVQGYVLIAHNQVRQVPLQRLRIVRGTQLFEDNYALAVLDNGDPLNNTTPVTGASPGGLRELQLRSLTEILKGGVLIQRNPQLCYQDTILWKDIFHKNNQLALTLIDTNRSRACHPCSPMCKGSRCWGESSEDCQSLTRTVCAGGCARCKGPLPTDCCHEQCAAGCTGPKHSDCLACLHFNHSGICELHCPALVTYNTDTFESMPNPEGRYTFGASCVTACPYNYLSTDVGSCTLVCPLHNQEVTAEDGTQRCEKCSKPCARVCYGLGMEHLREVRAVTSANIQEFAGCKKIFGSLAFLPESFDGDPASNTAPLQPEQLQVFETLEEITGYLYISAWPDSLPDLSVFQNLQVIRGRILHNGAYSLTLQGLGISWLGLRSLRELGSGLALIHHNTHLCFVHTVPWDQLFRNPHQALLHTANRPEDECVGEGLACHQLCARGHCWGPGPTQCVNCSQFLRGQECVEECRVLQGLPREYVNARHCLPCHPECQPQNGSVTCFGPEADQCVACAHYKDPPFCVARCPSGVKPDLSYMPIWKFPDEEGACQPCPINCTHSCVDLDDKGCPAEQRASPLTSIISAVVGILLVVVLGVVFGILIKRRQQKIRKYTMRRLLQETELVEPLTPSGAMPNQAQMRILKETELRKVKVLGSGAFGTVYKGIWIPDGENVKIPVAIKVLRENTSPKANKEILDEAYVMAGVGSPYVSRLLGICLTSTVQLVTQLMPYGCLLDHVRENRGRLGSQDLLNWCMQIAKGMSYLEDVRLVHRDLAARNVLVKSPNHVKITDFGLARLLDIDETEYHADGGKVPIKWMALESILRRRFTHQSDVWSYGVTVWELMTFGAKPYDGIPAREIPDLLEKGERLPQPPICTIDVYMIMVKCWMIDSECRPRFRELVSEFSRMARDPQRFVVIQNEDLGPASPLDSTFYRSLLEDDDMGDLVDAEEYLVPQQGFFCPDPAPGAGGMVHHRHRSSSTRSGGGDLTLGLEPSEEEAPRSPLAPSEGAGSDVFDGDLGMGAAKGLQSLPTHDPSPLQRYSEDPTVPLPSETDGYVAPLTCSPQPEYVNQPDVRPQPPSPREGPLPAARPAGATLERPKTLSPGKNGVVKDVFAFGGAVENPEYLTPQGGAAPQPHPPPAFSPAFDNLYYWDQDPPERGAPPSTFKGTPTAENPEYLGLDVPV
Casein kinase I isoform gamma-1 (Homo sapiens), sequence (Q9HCP0 whole entry, looked up, canonical isoform): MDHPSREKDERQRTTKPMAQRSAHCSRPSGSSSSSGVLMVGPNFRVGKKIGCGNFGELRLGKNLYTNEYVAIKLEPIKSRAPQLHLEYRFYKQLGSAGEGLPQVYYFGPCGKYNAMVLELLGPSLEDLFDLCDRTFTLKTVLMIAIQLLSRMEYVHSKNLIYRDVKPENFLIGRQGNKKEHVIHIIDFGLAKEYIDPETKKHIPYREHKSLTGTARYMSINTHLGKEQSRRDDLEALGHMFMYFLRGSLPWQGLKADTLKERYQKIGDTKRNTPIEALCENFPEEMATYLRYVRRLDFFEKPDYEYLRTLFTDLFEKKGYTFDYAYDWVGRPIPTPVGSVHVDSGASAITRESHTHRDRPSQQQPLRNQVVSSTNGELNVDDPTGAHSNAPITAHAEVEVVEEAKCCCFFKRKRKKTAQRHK
Vascular endothelial growth factor receptor 3 (Homo sapiens), sequence (P35916 whole entry): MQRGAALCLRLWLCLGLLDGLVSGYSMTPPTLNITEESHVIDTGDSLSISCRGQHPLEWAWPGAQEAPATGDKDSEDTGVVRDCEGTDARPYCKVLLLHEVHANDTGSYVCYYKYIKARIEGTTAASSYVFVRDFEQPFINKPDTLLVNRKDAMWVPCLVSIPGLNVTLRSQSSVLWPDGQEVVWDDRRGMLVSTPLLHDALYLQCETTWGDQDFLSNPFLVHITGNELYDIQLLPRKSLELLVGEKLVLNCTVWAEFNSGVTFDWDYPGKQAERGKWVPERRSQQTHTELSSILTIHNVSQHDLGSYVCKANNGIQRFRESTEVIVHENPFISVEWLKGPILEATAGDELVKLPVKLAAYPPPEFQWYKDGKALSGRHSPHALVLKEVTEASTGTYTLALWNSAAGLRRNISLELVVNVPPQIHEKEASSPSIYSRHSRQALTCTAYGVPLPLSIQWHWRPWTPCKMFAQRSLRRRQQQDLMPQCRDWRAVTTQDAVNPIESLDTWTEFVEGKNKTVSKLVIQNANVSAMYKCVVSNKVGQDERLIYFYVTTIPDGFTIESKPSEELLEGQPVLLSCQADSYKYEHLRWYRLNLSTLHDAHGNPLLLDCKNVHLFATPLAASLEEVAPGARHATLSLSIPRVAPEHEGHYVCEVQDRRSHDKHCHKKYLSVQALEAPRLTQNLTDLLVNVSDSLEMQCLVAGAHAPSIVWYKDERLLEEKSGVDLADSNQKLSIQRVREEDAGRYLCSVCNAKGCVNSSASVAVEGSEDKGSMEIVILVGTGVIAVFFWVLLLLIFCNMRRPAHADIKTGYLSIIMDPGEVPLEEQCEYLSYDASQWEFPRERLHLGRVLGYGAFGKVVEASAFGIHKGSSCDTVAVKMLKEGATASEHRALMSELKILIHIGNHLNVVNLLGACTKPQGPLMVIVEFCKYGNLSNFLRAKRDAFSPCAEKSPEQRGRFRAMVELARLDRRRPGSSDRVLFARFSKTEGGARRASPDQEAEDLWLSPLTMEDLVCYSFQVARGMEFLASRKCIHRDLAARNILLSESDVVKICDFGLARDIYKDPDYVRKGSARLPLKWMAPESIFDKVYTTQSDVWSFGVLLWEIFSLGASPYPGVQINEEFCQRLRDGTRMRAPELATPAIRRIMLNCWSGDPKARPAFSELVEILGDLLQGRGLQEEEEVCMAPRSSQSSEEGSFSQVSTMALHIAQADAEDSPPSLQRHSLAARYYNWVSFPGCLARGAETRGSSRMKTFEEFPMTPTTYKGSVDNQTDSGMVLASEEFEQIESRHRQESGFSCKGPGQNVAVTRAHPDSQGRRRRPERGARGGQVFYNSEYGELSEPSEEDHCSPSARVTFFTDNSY
Ribosomal protein S6 kinase alpha-5 (Homo sapiens), sequence (O75582 whole entry, looked up, the tested form may be a part): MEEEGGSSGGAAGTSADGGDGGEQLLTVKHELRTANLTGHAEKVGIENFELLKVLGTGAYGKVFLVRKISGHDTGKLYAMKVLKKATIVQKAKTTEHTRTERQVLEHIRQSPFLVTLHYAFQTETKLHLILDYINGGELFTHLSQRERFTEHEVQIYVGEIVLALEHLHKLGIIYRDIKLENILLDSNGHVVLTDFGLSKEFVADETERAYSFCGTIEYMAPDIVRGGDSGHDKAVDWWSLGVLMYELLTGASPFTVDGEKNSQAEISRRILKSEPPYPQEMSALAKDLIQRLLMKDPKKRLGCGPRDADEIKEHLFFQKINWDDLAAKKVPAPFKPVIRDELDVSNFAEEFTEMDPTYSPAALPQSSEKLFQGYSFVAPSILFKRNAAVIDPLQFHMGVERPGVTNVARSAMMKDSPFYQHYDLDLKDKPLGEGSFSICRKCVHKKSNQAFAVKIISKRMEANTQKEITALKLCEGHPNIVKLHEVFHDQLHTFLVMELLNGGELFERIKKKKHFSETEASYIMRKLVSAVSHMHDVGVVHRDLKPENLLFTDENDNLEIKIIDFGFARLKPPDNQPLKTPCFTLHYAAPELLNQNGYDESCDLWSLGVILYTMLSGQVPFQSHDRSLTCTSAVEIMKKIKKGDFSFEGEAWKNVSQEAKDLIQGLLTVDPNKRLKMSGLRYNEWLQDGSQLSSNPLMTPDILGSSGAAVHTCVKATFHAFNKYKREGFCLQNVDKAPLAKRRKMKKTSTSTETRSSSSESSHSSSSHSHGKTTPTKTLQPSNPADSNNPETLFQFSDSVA

In the case of `O[C@H]1CC[C@H](Nc2nccc(-c3n[nH]c4ccccc34)n2)CC1`, the inhibition in test [1], in [2], in test [3], in test [4], in [5] and in test [6] was under 50% in each case. The inhibition is 87% in test [7]; under 50% in [8]; 92% in test [9]; 100% in test [10]; under 50% in test [11]; 94% in [12].

Turning to `O[C@H]1CC[C@H](Nc2nccc(-n3ccc4ccccc43)n2)CC1`, the inhibition in test [1], in [2], in test [3], in test [4], in test [5] and in [6] was under 50% each time. Moreover, the inhibition is under 50% in [7]; under 50% in test [8]; under 50% in test [9]; 98% in test [10]; under 50% in test [11]; under 50% in [12].

Regarding `O[C@H]1CC[C@H](Nc2nccc(-n3ncc4ccccc43)n2)CC1`, the inhibition in test [1], in test [2], in test [3], in [4], in test [5] and in test [6] was under 50% in each case. In addition, the inhibition in test [7] is under 50%; in [8], under 50%; in test [9], under 50%; in test [10] it was 99%; in [11] it was under 50%; in test [12] it was under 50%.

`O[C@H]1CC[C@H](Nc2nccc(-n3nnc4ccccc43)n2)CC1`: the inhibition in [1] is under 50%; in test [2], under 50%; in test [3], 96%; in test [4], under 50%; in test [5], under 50%; in test [6], under 50%. For the same molecule, the inhibition in [7] is under 50%; in test [8], under 50%; in [9] it was 97%; in test [10], 99%; in [11], under 50%; in [12], 96%.

As to `O=C([C@H]1CC[C@H](Nc2nccc(-n3nnc4ccccc43)n2)CC1)N1CCOCC1`, the inhibition in test [1], in test [2], in [3], in test [4], in test [5] and in test [6] was under 50% throughout. Besides, the inhibition in test [7] is under 50%; in test [8] it was under 50%; in [9], 75%; in test [10], 100%; in [11] it was under 50%; in test [12] it was under 50%.

On to `CS(=O)(=O)CCCOc1cccc2c1ccn2-c1ccnc(N[C@H]2CC[C@H](C(=O)N3CCC(O)CC3)CC2)n1`, for which the inhibition in test [5], in [10] and in test [12] was over 85% each time.

Take `N[C@H]1CC[C@H](Nc2nccc(-n3nnc4ccccc43)n2)CC1`: the inhibition in test [1] was under 50%; in test [2] it was under 50%; in [3], under 50%; in [4] it was under 50%; in test [5] it was under 50%; in test [6] it was 70%. For the same molecule, the inhibition is under 50% in test [7]; under 50% in [8]; 100% in test [9]; 99% in test [10]; 89% in test [11]; 94% in [12].
